Measurements pooled from the literature.
Compare with care: the assays were run in different laboratories.
CHEK1: Serine/threonine-protein kinase Chk1 (CHEK1, Homo sapiens, UniProt O14757)
GLP1R: Glucagon-like peptide 1 receptor (GLP1R, Homo sapiens, UniProt P43220)
HDAC5: Histone deacetylase 5 (HDAC5, Homo sapiens, UniProt Q9UQL6)

| SMILES | target | test | conditions | endpoint | value |
| --- | --- | --- | --- | --- | --- |
| COC(=O)Cc1ccc2c(c1)NC(=O)c1cc(C)c(-c3ccc([N+](=O)[O-])c(OC)c3)cc1N2 | CHEK1 | enzyme activity, inhibitor | – | IC50 | 49.4 nM |
| CC[C@H](C)[C@H](NC(=O)[C@H](Cc1ccccc1)NC(=O)[C@H](CCC(=O)O)NC(=O)[C@H](CCCCN)NC(=O)[C@H](C)NC(=O)[C@H](C)NC(=O)[C@H](CCC(N)=O)NC(=O)CNC(=O)[C@H](CCC(=O)O)NC(=O)[C@H](CC(C)C)NC(=O)[C@H](Cc1ccc(O)cc1)NC(=O)[C@H](CO)NC(=O)[C@H](CO)NC(=O)[C@@H](NC(=O)[C@H](CC(=O)O)NC(=O)[C@H](CO)NC(=O)[C@@H](NC(=O)[C@H](Cc1ccccc1)NC(=O)[C@@H](NC(=O)CNC(=O)[C@H](CCC(=O)O)NC(=O)[C@H](C)NC(=O)[C@H](Cc1c[nH]cn1)NC[C@H](C)N)[C@@H](C)O)[C@@H](C)O)C(C)C)C(=O)N[C@@H](C)C(=O)N[C@@H](Cc1c[nH]c2ccccc12)C(=O)N[C@@H](CC(C)C)C(=O)N[C@H](C(=O)N[C@@H](CCCCN)C(=O)NCC(=O)N[C@@H](CCCNC(=N)N)C(N)=O)C(C)C | GLP1R | reporter gene, agonist, luciferase | – | EC50 | 0.00251 nM |
| CCCCCCCC/C=C\CCCCCCCC(=O)O[C@H](CC(=O)[O-])C[N+](C)(C)C | Pantothenate kinase 3 (PANK3, Homo sapiens, UniProt Q9H999) | enzyme activity, inhibitor, radiometric | – | EC50 | 600 nM |
| C#Cc1cccc(Nc2ncnc3cc(OC)c(OCCCCCCC(=O)NO)cc23)c1 | HDAC5 | cell-free assay | – | Kd | > 30200 nM |
| COc1cc(-c2ccc3c(c2)Nc2ccc(OCCN4CCOCC4)cc2NC3=O)ccc1[N+](=O)[O-] | CHEK1 | enzyme activity, inhibitor | – | IC50 | 24.5 nM |
| CCN(CC)Cc1ccc2cc(COC(=O)Nc3ccc(C(=O)NO)cc3)ccc2c1 | HDAC5 | cell-free assay | – | Kd | > 30200 nM |
| CCCCc1nc2c(o1)c(N)nc1ccccc12 | Toll-like receptor 8 (TLR8, Homo sapiens, UniProt Q9NR97) | reporter gene, agonist | – | EC50 | 12500 nM |
| COc1cc(Nc2ncc3c(n2)-c2ccc(Cl)cc2C(c2c(F)cccc2OC)=NC3)ccc1C(=O)NCCOCCOCCNC(=O)COc1cccc2c1C(=O)N(C1CCC(=O)NC1=O)C2=O (stereo not shown) | Ferrochelatase, mitochondrial (FECH, Homo sapiens, UniProt P22830) | binding | lysate | Kd | 6430 nM |
| COc1cc(-c2ccc3c(c2)Nc2ccc(NC(N)=O)cc2NC3=O)ccc1[N+](=O)[O-] | CHEK1 | enzyme activity, inhibitor | – | IC50 | 6.41 nM |
| CSCC[C@H](NC(=O)[C@H](CCC(=O)O)NC(=O)[C@@H]1CCCN1C(=O)[C@@H](NC(=O)[C@@H]1CCCN1)[C@@H](C)O)C(=O)N[C@@H](CCCNC(=N)N)C(=O)N[C@@H](CCC(=O)O)C(=O)N[C@@H](CCCCN)C(=O)N[C@@H](CC(C)C)C(=O)N[C@H]1CSSC[C@@H]2NC(=O)[C@@H](NC(=O)[C@H](Cc3ccc(O)cc3)NC(=O)[C@H](CCCNC(=N)N)NC(=O)[C@H](C)NC(=O)[C@@H]3CCCN3C(=O)[C@H](CC(N)=O)NC(=O)[C@@H](NC(=O)[C@H](C)NC(=O)[C@H](C)NC(=O)[C@H](C)N)[C@@H](C)O)CSSC[C@H](NC(=O)CNC(=O)[C@H](CO)NC(=O)[C@H](CC(C)C)NC2=O)C(=O)N[C@@H]([C@@H](C)O)C(=O)N[C@@H](CCC(N)=O)C(=O)N[C@@H](CCC(N)=O)C(=O)N[C@@H](CC(=O)O)C(=O)N[C@@H](CC(C)C)C(=O)N[C@@H](CC(C)C)C(=O)N[C@@H]([C@@H](C)O)C(=O)N[C@@H](CC(C)C)C(=O)N[C@H](C(=O)N2CCC[C@H]2C(=O)N[C@@H](Cc2ccc(O)cc2)C(=O)O)CSSC[C@@H](C(=O)NCC(=O)NCC(=O)N2CCC[C@H]2C(=O)N[C@@H](CCCNC(=N)N)C(=O)N[C@@H](Cc2c[nH]c3ccccc23)C(=O)N[C@@H](CO)C(=O)N[C@H](C(=O)N[C@@H](CCC(=O)O)C(=O)N[C@@H](C)C(=O)O)[C@@H](C)O)NC(=O)[C@H](C(C)C)NC(=O)[C@H](CCCNC(=N)N)NC(=O)[C@H](C(C)C)NC(=O)[C@H](CC(C)C)NC(=O)[C@H](C)NC(=O)[C@H](CCCNC(=N)N)NC(=O)[C@H](C(C)C)NC(=O)[C@H](Cc2ccccc2)NC(=O)[C@H](Cc2c[nH]cn2)NC(=O)[C@H](Cc2c[nH]cn2)NC(=O)CNC1=O | Relaxin receptor 2 (RXFP2, Homo sapiens, UniProt Q8WXD0) | cAMP, agonist | – | EC50 | 0.0166 nM |
| CC(C)(Oc1ccc(CCNC(=O)c2ccc(Cl)cc2)cc1)C(=O)O | Peroxisome proliferator-activated receptor gamma (PPARG, Homo sapiens, UniProt P37231) | binding, ITC | – | Kd | 30300 nM |
| O=C(O)c1ccc(-c2[nH]nc3c2Cc2cc(CNC4CCC(O)CC4)ccc2-3)o1 (stereo not shown) | CHEK1 | enzyme activity, inhibitor | – | IC50 | 1560 nM |
| c1ccc2c(Oc3nc(Nc4ccc(N5CCOCC5)cc4)c4ncn(C5CCCCC5)c4n3)cccc2c1 | Protein smoothened (SMO, Homo sapiens, UniProt Q99835) | GTPγS binding, agonist, radiometric | cell membranes | EC50 | 229 nM |
| CC[C@H](C)[C@H](NC(=O)[C@H](CC(=O)O)NC(=O)[C@H](CO)NC(=O)[C@@H](NC(=O)[C@H](Cc1ccccc1)NC(=O)[C@@H](NC(=O)CNC(=O)[C@H](CC(=O)O)NC(=O)[C@H](C)NC(=O)[C@@H](N)Cc1c[nH]cn1)[C@@H](C)O)[C@@H](C)O)C(=O)N[C@@H](CC(N)=O)C(=O)N[C@@H](CCCCN)C(=O)N[C@H](C(=O)N[C@@H](CC(C)C)C(=O)N[C@@H](CC(=O)O)C(=O)N[C@@H](CC(=O)O)C(=O)N[C@@H](CCSC)C(=O)N[C@@H](C)C(=O)N[C@@H](C)C(=O)N[C@@H](CCCCN)C(=O)N[C@@H](CCC(=O)O)C(=O)N[C@@H](Cc1ccccc1)C(=O)N[C@@H](CC(C)C)C(=O)N[C@@H](CCCCN)C(=O)N[C@@H](Cc1c[nH]c2ccccc12)C(=O)N[C@@H](CC(C)C)C(=O)N[C@H](C(=O)N[C@@H](CC(N)=O)C(=O)N[C@H](C(=O)N[C@@H](CCCCN)C(=O)N[C@H](C(=O)N[C@H](C(=O)N[C@@H](CCC(N)=O)C(=O)O)[C@@H](C)O)C(C)C)[C@@H](C)O)[C@@H](C)CC)[C@@H](C)CC | GLP1R | reporter gene, agonist, luciferase | – | EC50 | 2.79 nM |
| Oc1ccc(-c2ccc(-c3[nH]nc4c3Cc3cc(O)ccc3-4)cc2)cc1 | CHEK1 | enzyme activity, inhibitor | – | IC50 | 5.9 nM |
| CC(=O)c1cc([N+](=O)[O-])c(Sc2cccc(Cl)c2Cl)s1 | Caspase-3 (CASP3, Homo sapiens, UniProt P42574) | enzyme activity, inhibitor | – | EC50 | > 50000 nM |
